Laboratory results reported in PMC3696402 (Neuropharmacology, 2013).

Experiments:
[1] = system: histamine H1 GPCRs; conditions: previous studies; ref Bucholtz et al., 2009; cited from earlier work
[2] = system: C57Bl/6J male mice; test: DOI-elicited head-twitch response; type: in vivo; conditions: for Number of head-twitches: 10-min session; for DOI-elicited HTR (responses) after pretreatment: 30 mg/kg i.p. pretreatment before 1 mg/kg (−)-DOI; for DOI-elicited HTRs after oral administration: 30 mg/kg oral (gavage) 20 min before (−)-DOI 1.0 mg/kg; for ED50 value (±95% CL), 50% attenuation of the DOI-elicited response: i.p. pretreatment before 1 mg/kg (−)-DOI
Outline: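 Male C57Bl/6J mice (Jackson, pair-housed, ~8 weeks old on arrival, ≥1 week acclimation), tested mid-light phase after 30 min room habituation. Test compound or saline (sterile saline, 0.01 ml/g) given i.p. 10 min, or orally by gavage 20 min, before (−)-DOI (0.1–1.0 mg/kg) or saline. Ten min after DOI, head twitches counted over 10 min by a blind observer. ED50 reported with 95% CL.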

[3] = system: C57Bl/6J male mice; test: Locomotor activity; type: in vivo
[4] = biological target: adenosine, adrenergic, benzodiazepine, cholinergic, dopamine, GABAA, histamine H2, H3, H4, NMDA/PCP, opiate, and serotonin 5-HT1A, 5-HT1B, receptors; test: Preliminary off-target binding studies; conditions: read-out: Ki (off-target receptors), comparatively low (Ki > 0.5 μM) or very low (Ki > 1 μM) affinity, initial results, PDSP 2012
[5] = biological target: T1, 5HT2C receptors (Homo sapiens, UniProt P28335); test: PLC activation and [3H]-IP formation in HEK cells; type: cell-based; conditions: for EC50: read-out: 5HT2C EC50±SEM, [3H]-IP formation, 30 min incubation
T1 sequence (P28335 33-458): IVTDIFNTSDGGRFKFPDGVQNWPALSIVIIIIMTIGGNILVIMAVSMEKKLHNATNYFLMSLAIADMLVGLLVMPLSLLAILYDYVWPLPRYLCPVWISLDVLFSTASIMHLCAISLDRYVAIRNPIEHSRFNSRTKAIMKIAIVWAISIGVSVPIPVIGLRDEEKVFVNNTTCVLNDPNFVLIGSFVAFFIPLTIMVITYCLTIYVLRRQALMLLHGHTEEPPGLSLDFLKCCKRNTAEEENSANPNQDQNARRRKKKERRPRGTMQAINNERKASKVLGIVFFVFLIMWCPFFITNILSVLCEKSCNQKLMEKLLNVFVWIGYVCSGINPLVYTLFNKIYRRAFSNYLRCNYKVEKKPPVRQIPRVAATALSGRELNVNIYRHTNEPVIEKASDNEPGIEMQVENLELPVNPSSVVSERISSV

[6] = biological target: T2, 5HT2B receptors (Homo sapiens, UniProt P41595); test: PLC activation and [3H]-IP formation in HEK cells; type: cell-based; conditions: at 10 μM
[7] = biological target: T3, 5HT2A receptors (Homo sapiens, UniProt P28223); test: Radioreceptor competition binding, [3H]-ketanserin, HEK membranes; conditions: read-out: 5HT2A Ki ± SEM; [3H]-ketanserin 2.0 nM, 1.0 h at 37°C
Outline: (§1)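 HEK-293 cells transiently transfected (Lipofectamine 2000, 24–48 h) with human receptor cDNA (5HT2C: unedited INI isoform). Membranes in 50 mM Tris, 10 mM MgCl2, 0.1 mM EDTA; 3–5 μg protein per well. Nonspecific binding defined with 10 μM mianserin. Separated by GF/B filtration with five 50 mM Tris-HCl washes, then scintillation counting. Triplicates, at least 3 experiments; IC50 converted to Ki by Cheng–Prusoff.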

[8] = biological target: T1, 5HT2C receptors; test: Radioreceptor competition binding, [3H]-mesulergine, HEK membranes; conditions: read-out: 5HT2C Ki ± SEM; [3H]-mesulergine 1.4 nM, 1.0 h at 37°C
Outline: as §1

[9] = system: C57Bl/6J male mice; test: Palatable meal eating; type: in vivo; conditions: for Eating (pellets consumed) as % of baseline levels: 24 mg/kg i.p. 15 min before 30-min access to Crunchies; for ED50 value (±95% CL), 50% attenuation of consumption: i.p. 15 min before 30-min access to Crunchies
Outline: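 Singly housed male C57Bl/6J mice (Harlan) with chow and water ad lib. In home cages, 10 sweet pellets (~190 mg, 3.5 kcal/g) were offered five days/week, with access tapered to 30 min/day. After ~2 weeks of stable intake, test compound was given i.p. (2 ml/kg, sterile saline) 15 min before access. Pellets eaten were counted. ED50 reported with 95% CL.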

[10] = biological target: T3, 5HT2A receptors; test: PLC activation and [3H]-IP formation in HEK cells; type: cell-based; conditions: for 5HT2A Function (activation of PLC/IP formation): at 10 μM
[11] = biological target: T2, 5HT2B receptors; test: Radioreceptor competition binding, [3H]-mesulergine, HEK membranes; conditions: read-out: 5HT2B Ki ± SEM; [3H]-mesulergine 1.95 nM, 1.0 h at 37°C
Outline: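 Membranes came from HEK-293 cells transfected with 24 μg human 5HT2B cDNA (Lipofectamine 2000, 24–48 h) and collected in 50 mM Tris, 10 mM MgCl2, 0.1 mM EDTA. […] Nonspecific binding: 10 μM mianserin. Filtered on GF/B, washed five times with Tris-HCl, scintillation counted. Triplicates, ≥3 experiments.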

[12] = 3 mg/kg i.p. with DOI (1 mg/kg)
[13] = 10 mg/kg i.p. with DOI (1 mg/kg)
[14] = 10 mg/kg i.p. with saline (no DOI)
[15] = 30 mg/kg i.p. with DOI (1 mg/kg)
[16] = 30 mg/kg i.p. with saline (no DOI)
[17] = 30 mg/kg oral pretreatment before 1.0 mg/kg DOI

T2 sequence (P41595 whole entry): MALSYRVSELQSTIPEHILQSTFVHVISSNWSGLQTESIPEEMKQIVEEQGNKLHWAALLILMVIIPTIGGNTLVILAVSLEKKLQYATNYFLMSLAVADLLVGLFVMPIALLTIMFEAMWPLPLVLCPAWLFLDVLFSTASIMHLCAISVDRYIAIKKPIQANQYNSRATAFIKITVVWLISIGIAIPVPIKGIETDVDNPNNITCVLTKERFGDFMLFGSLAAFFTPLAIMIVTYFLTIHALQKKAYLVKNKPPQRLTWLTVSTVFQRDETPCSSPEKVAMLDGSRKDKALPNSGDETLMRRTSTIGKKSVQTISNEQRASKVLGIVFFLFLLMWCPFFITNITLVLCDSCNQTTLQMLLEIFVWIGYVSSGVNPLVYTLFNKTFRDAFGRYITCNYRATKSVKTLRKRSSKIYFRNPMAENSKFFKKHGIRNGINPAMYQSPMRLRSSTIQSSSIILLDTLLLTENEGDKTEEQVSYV
T3 sequence (P28223 whole entry, canonical isoform): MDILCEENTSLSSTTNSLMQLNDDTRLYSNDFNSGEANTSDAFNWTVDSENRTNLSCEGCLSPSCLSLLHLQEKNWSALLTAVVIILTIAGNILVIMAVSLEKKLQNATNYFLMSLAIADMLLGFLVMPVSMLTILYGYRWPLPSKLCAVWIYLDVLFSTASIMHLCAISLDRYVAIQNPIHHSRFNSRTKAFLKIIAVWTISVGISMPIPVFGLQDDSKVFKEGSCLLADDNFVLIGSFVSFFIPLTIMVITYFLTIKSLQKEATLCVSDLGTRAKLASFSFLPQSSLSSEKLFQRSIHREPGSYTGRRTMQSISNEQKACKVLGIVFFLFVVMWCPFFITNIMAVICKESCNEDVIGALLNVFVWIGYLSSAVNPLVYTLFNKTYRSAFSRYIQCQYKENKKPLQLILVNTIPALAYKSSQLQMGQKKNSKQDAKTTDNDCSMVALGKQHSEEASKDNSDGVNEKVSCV

Row | Structure (SMILES) | Affinity at histamine H1 GPCRs [1] | Ki [4] [µM] | Function at the 5HT2C receptor (efficacy compared to 5HT) [5] | EC50 [5] [µM] | 5HT2B Function (activation of PLC/IP formation) [6] | DOI-elicited HTR (responses) after pretreatment [2] | DOI-elicited HTRs after oral administration [2] | ED50 value (±95% CL), 50% attenuation of the DOI-elicited response [2] | Ki [7] [µM] | Ki [8] [µM] | Eating (pellets consumed) as % of baseline levels [9] [%] | ED50 value (±95% CL), 50% attenuation of consumption [9] | 5HT2A Function (activation of PLC/IP formation) [10] | Distance travelled (mean ± s.e.m.) [3, 12] [cm] | Distance travelled (mean ± s.e.m.) [3, 13] [cm] | Distance travelled (mean ± s.e.m.) [3, 14] [cm] | Distance travelled (mean ± s.e.m.) [3, 15] [cm] | Distance travelled (mean ± s.e.m.) [3, 16] [cm] | Distance travelled (mean ± s.e.m.) [3, 17] [cm] | Ki [11] [µM] | also measured
1 | CN(C)[C@@H]1Cc2ccccc2[C@@H](c2ccccc2)C1 (relative stereo) [(−)-trans-PAT, (−)-(2S, 4R)-trans-4-phenyl-N,N-dimethyl-2-aminotetralin, reference compound] | high affinity |  |  |  |  |  |  |  |  |  |  |  |  |  |  |  |  |  |  |  | 
2 | COc1cc(CC(C)N)c(OC)cc1I.Cl (single isomer, unassigned; (-)) [(−)-DOI, (−)-2,5-dimethoxy-4-iodoamphetamine hydrochloride, reference compound] |  |  |  |  |  |  |  |  |  |  |  |  |  |  |  |  |  |  |  |  | Number of head-twitches ([2]; 0.1 mg/kg (−)-DOI preceded by a saline injection): 6; Number of head-twitches ([2]; 0.3 mg/kg (−)-DOI preceded by a saline injection): 22; Number of head-twitches ([2]; 1.0 mg/kg (−)-DOI preceded by a saline injection): 45; Number of HTRs ([2]; (−)-DOI 1.0 mg/kg following oral saline administration): 37.5; Distance travelled (mean ± s.e.m.) ([3]; saline pretreatment, (−)-DOI 0.1 mg/kg): 2829 ± 481 cm; Distance travelled (mean ± s.e.m.) ([3]; saline pretreatment, (−)-DOI 0.3 mg/kg): 2804 ± 353 cm; Distance travelled (mean ± s.e.m.) ([3]; saline pretreatment, (−)-DOI 1.0 mg/kg): 3626 ± 392 cm
3 | CN(C)[C@H]1Cc2ccccc2[C@H](c2ccc(Cl)cc2)C1 (stereo in doubt) [(+)-p-Cl-PAT, (+)-(2R, 4S)-trans-4-(4′-chlorophenyl)-N,N-dimethyl-2-aminotetralin] |  | > 0.5 | partial agonists | 0.14 ± 0.02 | No Activation ^1 | 3.3 | 8.5 | 8.2 (5.4–12.4) mg/kg | 0.042 ± 0.006 | 0.045 ± 0.007 | 15.9 | 14.8 (11.8–18.7) mg/kg | No Activation | 3523 ± 518 | 2557 ± 99 | 2142 ± 124 | 1329 ± 434 | 870 ± 502 | 1586 ± 398 | 0.08 ± 0.01 | Potency at 5HT2C relative to (−)-p-Cl-PAT ([5]; ratio of EC50 values): about 12 times; pA2 (competitive antagonism of 5HT activation of 5HT2A-mediated [3H]-IP formation) ([10]; Schild analysis versus 5HT): 6.21 ± 0.55; Distance travelled (mean ± s.e.m.) ([3]; 3 mg/kg i.p. with saline (no DOI)): 2216 ± 98 cm
4 | CN(C)[C@H]1Cc2ccccc2[C@H](c2ccc(Cl)cc2)C1 (stereo in doubt) [(±) p-Cl-PAT, racemic trans-4-(4′-chlorophenyl)-N,N-dimethyl-2-aminotetralin] | high affinity |  |  |  |  |  | 13.25 |  |  |  |  |  |  |  |  |  |  |  | 1662 ± 468 |  | 
5 | CN(C)[C@@H]1Cc2ccccc2[C@@H](c2ccc(Cl)cc2)C1 (stereo in doubt) [(−)-p-Cl-PAT, (−)-(2S, 4R)-trans-4-(4′-chlorophenyl)-N,N-dimethyl-2-aminotetralin] |  | > 0.5 | partial agonists | 1.65 ± 0.149 | No Activation ^1 | 13 | 18.25 | 20.1 (14.0–28.8) mg/kg | 0.24 ± 0.032 | 0.13 ± 0.016 | 36.4 | 21.3 (18.5–24.4) mg/kg | No Activation ^1 | 3386 ± 150 | 3064 ± 309 | 3097 ± 937 | 1889 ± 191 | 1994 ± 165 | 1944 ± 654 | 0.3 ± 0.03 | 
